The text below walks through data of ChEMBL document CHEMBL1132564, “Antitumor benzothiazoles. 7. Synthesis of 2-(4-acylaminophenyl)benzothiazoles and investigations into the role of acetylation in the antitumor activities of the parent amines” (J Med Chem, 1999).

One may read the IC50 as the concentration at which inhibition is half-maximal.

In experiment [1] the test system is MCF7. The experiment is described as follows: In vitro antitumor activity against MCF-7 carcinoma cell line. The experiment is classed as functional, cell-based. To be noted: Homo sapiens. In outline:
(§1)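 MTT assay, 7-day format: 250–300 cells/well, adhered 24 h drug-free, then compound 1 pM–100 μM (n = 8), final DMSO <0.25%; RPMI 1640/10% FCS, 37 °C, 5% CO2. MTT added after exposure, 4 h, formazan dissolved in DMSO–glycine (4:1), absorbance 550 nm.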

Experiment [2] relates to MDA-MB-468. The experiment is described as follows: In vitro antitumor activity against MDA-468 carcinoma cell line. In kind it is functional, cell-based. Particulars: Homo sapiens. In outline:
as §1

Experiment [3] concerns NCI. The experiment is described as follows: In vitro antitumor activity against carcinoma cell lines by 2-day assay. In kind it is functional, Homo sapiens. Summed up: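 NCI panel sulforhodamine B assay: line-specific seeding, 24 h drug-free, then five 10-fold dilutions (top 10^-4 M) for 2 days; growth inhibition from protein-stain optical density change; mean log GI50 across panel.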

For experiment [4], the system named is Homo sapiens. Kind of experiment: In vitro concentration to reduce colony formation of human tumor xenografts to 30% of the control. The experiment is classed as functional. Summed up: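 Clonogenic colony-formation assay using cells from 22 human tumor xenografts, tested at 0.1, 1.0 and 10 μg/mL; colony inhibition expressed as T/C, with T/C < 30% scored active; IC70 concentration reported.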
(In general: A xenograft is tissue or cells of one species grown in another, often human tumour cells in immunodeficient mice.)

The test system of experiment [5] is NCI. The experiment is described as follows: In vitro antitumor activity against carcinoma cell lines by 6-day assay. In kind it is functional, Homo sapiens. In outline:
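NCI 60-cell-line panel, sulforhodamine B protein stain. Seeding density set per line's growth; 24 h drug-free incubation, then test agent at five 10-fold dilutions up to 10^-4 M for 6 days of exposure. Growth inhibition derived from change in protein-stain optical density; log GI50 reported.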

As for `Nc1ccc(-c2nc3ccccc3[nH]2)cc1`, the IC50 was more than 10000 nM in experiment [1] and more than 1000 nM in experiment [2].

With `Nc1ccc(-c2nc3ccccc3o2)cc1`, the values for the IC50 in experiment [1] and in experiment [2] were more than 100 nM and more than 1000 nM, respectively. The “Mean log GI50” value in experiment [3] is reported as -4.26 M.

Take `Cc1cc(-c2nc3ccccc3s2)ccc1N`: the concentration for half-maximal inhibition (IC50) in experiment [1] and in experiment [2] was less than 1 nM each time. Further, the “Mean IC70” value in experiment [4] amounted to 6.9 µg/mL. In addition, the “Mean log GI50” value in experiment [3] was -4.61 M; in experiment [5], -5.05 M.

In the case of `Nc1ccc(-c2nc3ccccc3s2)cc1Cl`, the IC50 in experiment [1] and in experiment [2] was less than 1 nM throughout. Moreover, the “Mean log GI50” value in experiment [3] was -4.75 M; in experiment [5], -5.26 M.

As for `CC(=O)Nc1ccc(-c2nc3ccccc3s2)cc1[N+](=O)[O-]`, the IC50 in experiment [1] and in experiment [2] was more than 1000 nM throughout.

For `CC(=O)Nc1ccc(-c2nc3ccccc3o2)cc1`, the IC50 in experiment [1] and in experiment [2] was more than 10000 nM throughout. Besides, the “Mean log GI50” value in experiment [3] is -4.27 M.

Take `CC(=O)Nc1ccc(-c2nc3ccccc3s2)cc1Cl`: the IC50 in experiment [1] is more than 10 nM; in experiment [2], more than 100 nM. Besides, the “Mean log GI50” value in experiment [3] is reported as -4.54 M.

In the case of `O=C(Nc1ccc(-c2nc3ccccc3s2)cc1)C(Cl)Cl`, the IC50 in experiment [1] and in experiment [2] was more than 100 nM in each case.

In the case of `O=C(CCl)Nc1ccc(-c2nc3ccccc3s2)cc1`, the IC50 is more than 10 nM in experiment [1] and more than 100 nM in experiment [2]. Moreover, the “Mean IC70” value in experiment [4] was found to be 3.5 µg/mL. Moreover, the “Mean log GI50” value in experiment [3] is reported as -5.7 M.

For `CC(=O)Nc1ccc(-c2nc3ccccc3s2)cc1I`, the half-maximal inhibitory concentration (IC50) in experiment [1] and in experiment [2] was more than 100 nM throughout. Moreover, in experiment [3], the “Mean log GI50” value is reported as -4.7 M.

Consider `O=C(Nc1ccc(-c2nc3ccccc3s2)cc1)C(F)(F)F`, for which the results for the IC50 in experiment [1] and in experiment [2] were more than 10 nM and more than 100 nM, respectively.

On to `CC(=O)N(C(C)=O)c1ccc(-c2nc3ccccc3s2)cc1Cl`, for which the IC50 in experiment [1] is more than 10000 nM; in experiment [2] it was more than 1000 nM.

Take `CC(=O)Nc1ccc(-c2nc3ccccc3s2)cc1`: the IC50 in experiment [1] and in experiment [2] was more than 100 nM in each case. The “Mean log GI50” value in experiment [3] is -4.4 M.

In the case of `c1ccc2sc(-c3ccc4[nH]ncc4c3)nc2c1`, the IC50 in experiment [1] and in experiment [2] was more than 10000 nM in each case.

On to `CC(=O)Nc1ccc(-c2nc3ccccc3s2)cc1C`, for which the IC50 in experiment [1] and in experiment [2] was more than 10000 nM in each case. For the same compound, the “Mean log GI50” value in experiment [3] was -4.36 M.

Consider `CC(=O)N(C(C)=O)c1ccc(-c2nc3ccccc3s2)cc1C`, for which the IC50 in experiment [1] and in experiment [2] was more than 10000 nM throughout.

Regarding `Nc1ccc(-c2nc3ccccc3s2)cc1I`, the IC50 in experiment [1] and in experiment [2] was less than 1 nM each time. In addition, the “Mean IC70” value in experiment [4] came to 6.1 µg/mL. In addition, the “Mean log GI50” value in experiment [3] is listed as -4.75 M; in experiment [5], -5.12 M.

On to `O=C(CCl)Nc1ccc(-c2nc3ccccc3s2)cc1I`, for which the IC50 in experiment [1] and in experiment [2] was more than 10 nM in each case.

Take `CC(=O)N(C(C)=O)c1ccc(-c2nc3ccccc3s2)cc1`: the IC50 in experiment [1] and in experiment [2] was more than 100 nM in each case.

As to `O=C(CCl)Nc1ccc(-c2nc3ccccc3o2)cc1`, the IC50 in experiment [1] and in experiment [2] was more than 1000 nM in each case.

On to `C/C(S)=N/c1ccc(-c2nc3ccccc3s2)cc1`, for which the IC50 in experiment [1] and in experiment [2] was more than 100 nM each time.

Regarding `CC(=O)Nc1ccc(-c2nc3ccccc3s2)cc1Br`, the IC50 in experiment [1] is more than 10 nM; in experiment [2], more than 100 nM. Besides, the “Mean log GI50” value in experiment [3] was -4.52 M.

On to `CC(=O)Nc1ccc(-c2nc3ccccc3[nH]2)cc1`, for which the half-maximal inhibitory concentration (IC50) in experiment [1] and in experiment [2] was more than 10000 nM throughout.

On to `O=C(Nc1ccc(-c2nc3ccccc3s2)cc1)c1ccccc1`, for which the IC50 in experiment [1] and in experiment [2] was more than 1000 nM throughout.

On to `Nc1ccc(-c2nc3ccccc3s2)cc1`, for which the IC50 in experiment [1] and in experiment [2] was more than 10 nM each time. For the same compound, the “Mean IC70” value in experiment [4] turned out to be 10 µg/mL. For the same compound, the “Mean log GI50” value in experiment [3] is listed as -4.76 M.
